Test results from ChEMBL document CHEMBL1772959, “Comosusols A-D and comosone A: cytotoxic compounds from the brown alga Sporochnus comosus” (J Nat Prod, 2011).

Legend:
SF-268 = assay: Growth inhibition of human SF268 cells after 48 hrs by sulforhodamine B assay; format: functional; conditions: SF-268, 48 h
Outline: (§1)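 Grown in RPMI 1640 with L-glutamine plus 5% fetal bovine serum at 37 C, 5% CO2. Seeded at 5000 cells/well and allowed to attach 24 h. Pure compounds were added from DMSO as serial dilutions in medium over 66.7-0.01 μg/mL final. Cells were TCA-fixed and SRB-stained at 0 and 48 h, with absorbance read at 490 nm. GI50 was taken against vehicle-only and time-0 readings.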

MCF7 = assay: Growth inhibition of human MCF7 cells after 48 hrs by sulforhodamine B assay; format: functional; conditions: MCF7, 48 h; outline: as §1
HT-29 = assay: Growth inhibition of human HT-29 cells after 48 hrs by sulforhodamine B assay; format: functional; conditions: HT-29, 48 h
Outline: (§2)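 Cultured in MEM with Earle's salts, L-glutamine, nonessential amino acids and sodium pyruvate at 37 C, 5% CO2. Plated at 5000 cells/well with 24 h attachment. Pure compounds were given as serial dilutions from DMSO in medium over 66.7-0.01 μg/mL final. SRB protein staining after TCA fixation at 0 and 48 h, read at 490 nm. GI50 came from comparison with vehicle-only and time-0 values.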

NCI-H460 = assay: Growth inhibition of human H460 cells after 48 hrs by sulforhodamine B assay; format: functional; conditions: NCI-H460, 48 h; outline: as §1
[1] = Growth inhibition of chinese hamster CHOK1 cells after 48 hrs by sulforhodamine B assay; format: cell-based, Cricetulus griseus; conditions: CHO-K1 cells; outline: as §2

| Structure (SMILES) | GI50 (MCF7) [µM] | GI50 (HT-29) [µM] | GI50 (NCI-H460) [µM] | GI50 (SF-268) [µM] | GI50 at 48 h [1] [µM] |
| --- | --- | --- | --- | --- | --- |
| CC(=O)O[C@H]1CC(C)(C)C(=C=C/C(C)=C/C=C/C(C)=C/C=C/C=C(C)/C=C/C=C(\C)C(=O)C[C@@]23O[C@]2(C)C[C@@H](O)CC3(C)C)[C@](C)(O)C1 | 8 | 17 | 14 | 12 | 12 |
| C=CC(C)(C)c1ccc(O)c(CC=C(C)C)c1 | 27 | 57 | 37 | 39 | 29 |
| CC(C)=CCC1(CC=C(C)C)C[C@@H](O)C=CC1=O [COMOSONE A] | 14 | 19 | 19 | 13 | 17 |
| CC(C)=CCc1cc(O)cc(/C=C\C(C)(C)O)c1O [COMOSUSOL A] | 52 | 53 | 55 | 55 | 57 |
| C=CC(C)(C)c1cc(O)c(/C=C\C(C)(C)O)cc1O [COMOSUSOL B] | 6 | 6 | 6 | 5 | 6 |
| C=CC(C)(C)c1cc(O)c(CC=C(C)C)cc1O [COMOSUSOL C] | 25 | 43 | 29 | 35 | 27 |

More lines, main results first:

| GI50 (MCF7) [µM] | GI50 (HT-29) [µM] | GI50 (NCI-H460) [µM] | Structure (SMILES) | GI50 (SF-268) [µM] | GI50 at 48 h [1] [µM] |
| --- | --- | --- | --- | --- | --- |
| 26 | 37 | 41 | C=CC(C)(C)C1=CC(=O)C(CC=C(C)C)=CC1=O | 17 | 17 |
| 46 | 51 | 54 | C=CC(C)(C)c1cc(O)c(C(O)C(O)C(C)(C)O)cc1O (stereo not given) [COMOSUSOL D] | 59 | 63 |
| > 220 | > 220 | > 220 | OC[C@@H](O)[C@H](O)[C@H](O)[C@@H](O)CO [GALACTITOL] | > 220 | > 220 |
